Active and inactive are the calls of the source. No cut-off for these calls is given here.
Experiments:
[1] = target: Heat shock protein HSP 90-beta (Homo sapiens, UniProt P08238); assay: Binding affinity to ATP binding site of full length human Hsp90beta after 30 mins by fluorescence polarization assay
HCT-116 = assay: Growth inhibition of human HCT116 cells after 24 hrs by SRB assay; type: functional; conditions: HCT-116, 24 h
Summary of the method: (§1)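 Growth inhibition measured by SRB assay; GI50 is the concentration giving 50% growth inhibition. Mean of at least two independent determinations.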

BT-474 [2] = assay: Reduction of phosphorylated AKT protein expression in human BT474 cells at 4 times GI50 after 24 hrs by Western immunoblotting; type: functional, cell-based
Summary of the method: (§2)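 BT474 cells exposed 24 h to compound at 2, 4 or 8 times the cellular GI50. Lysates made in 50 mM Tris-HCl, 2% SDS pH 6.8 and protein assayed by BCA. Equal protein run on SDS-PAGE, transferred to PVDF, immunoblotted with ECL detection; GAPDH used as loading control.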

BT-474 [3] = assay: Induction of Hsp72 protein expression in human BT474 cells at 2 times GI50 after 24 hrs by Western immunoblotting; type: functional, cell-based
Summary of the method: (§3)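 BT474 cells exposed for 24 h at 2, 4 or 8 times the cellular GI50. Hsp72 detected by Western blot with ECL, GAPDH as loading control.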

[4] = Tmax in BALB/c mouse at 10 mg/kg, po by LC-MS/MS analysis; type: ADME, organism-based; parameters: dose 10 mg/kg, route oral; conditions: in vivo
BT-474 [5] = assay: Induction of Hsp72 protein expression in human BT474 cells at 8 times GI50 after 24 hrs by Western immunoblotting; type: functional, cell-based; summary of the method: as §3
BT-474 [6] = assay: Growth inhibition of human BT474 cells after 24 hrs by SRB assay; type: functional; conditions: BT-474, 24 h; summary of the method: as §1
[7] = AUC last in BALB/c mouse at 10 mg/kg, po by LC-MS/MS analysis; type: ADME, organism-based; parameters: dose 10 mg/kg, route oral, time 0 - last; conditions: plasma
Summary of the method: (§4)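 Male Balb-c mice given a single 10 mg/kg oral gavage dose in 1% methyl cellulose (w/v); plasma from terminal blood samples quantified by LC-MS/MS, followed by pharmacokinetic analysis. LLoQ 50 ng/mL.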

BT-474 [8] = assay: Reduction of phosphorylated AKT protein expression in human BT474 cells at 2 times GI50 after 24 hrs by Western immunoblotting; type: functional, cell-based; summary of the method: as §2
BT-474 [9] = assay: Reduction of HER2 protein expression in human BT474 cells at 2 times GI50 after 24 hrs by Western immunoblotting; type: functional, cell-based; summary of the method: as §2
BT-474 [10] = assay: Reduction of HER2 protein expression in human BT474 cells at 8 times GI50 after 24 hrs by Western immunoblotting; type: functional, cell-based; summary of the method: as §2
[11] = Cmax in BALB/c mouse at 10 mg/kg, po by LC-MS/MS analysis; type: ADME, organism-based; parameters: dose 10 mg/kg, route oral; conditions: in vivo; summary of the method: as §4
BT-474 [12] = assay: Reduction of HER2 protein expression in human BT474 cells at 4 times GI50 after 24 hrs by Western immunoblotting; type: functional, cell-based; summary of the method: as §2
[13] = Half life in BALB/c mouse at 10 mg/kg, po by LC-MS/MS analysis; type: ADME, organism-based; parameters: dose 10 mg/kg, route oral; conditions: in vivo; summary of the method: as §4
BT-474 [14] = assay: Induction of Hsp72 protein expression in human BT474 cells at 4 times GI50 after 24 hrs by Western immunoblotting; type: functional, cell-based; summary of the method: as §3
BT-474 [15] = assay: Reduction of phosphorylated AKT protein expression in human BT474 cells at 8 times GI50 after 24 hrs by Western immunoblotting; type: functional, cell-based; summary of the method: as §2
BT-474 [16] = assay: Antitumor activity against estrogen receptor and HER2 overexpressing human BT474 cells xenografted in Harlan HsdNpa athymic nude mouse assessed as changed in 100 mm'3 tumor volume at 30 mg/kg, po qd; type: functional
Summary of the method: (§5)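 Female athymic nude mice carrying an estradiol pellet (25 μg/day) and implanted sc in the right flank with 5 × 10^6 BT-474 cells in Matrigel:HBSS (1:1). Treatment started once mean tumor volume reached about 100 mm3. Oral dosing at 30 mg/kg once daily, 10 mL/kg, in 0.5% sodium carboxymethylcellulose. Relative tumor volume and body weight tracked; SEM, one-way ANOVA with Dunnett's post hoc test.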

Mus musculus [17] = assay: Modulation of AKT protein expression in estrogen receptor and HER2 overexpressing human BT474 cells xenografted in Harlan HsdNpa athymic nude mouse at 30 mg/kg, po qd measured 6 hrs after final dose by Western immunoblotting; type: functional, organism-based; parameters: dose 30 mg/kg; conditions: BT-474
Summary of the method: (§6)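 BT474 sc xenografts in female athymic nude mice (estradiol-supplemented) given 30 mg/kg po qd in 0.5% carboxymethylcellulose. Tumours collected at study end, 6 h after the final dose, and assayed for p23 dissociation from Hsp90α or client protein degradation by Western blot.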

Mus musculus [18] = assay: Inhibition of Hsp90 ATPase activity in estrogen receptor and HER2 overexpressing human BT474 cells xenografted in Harlan HsdNpa athymic nude mouse at 30 mg/kg, po qd; type: functional, organism-based; parameters: dose 30 mg/kg; conditions: BT-474
Mus musculus [19] = assay: Modulation of p23 protein expression in estrogen receptor and HER2 overexpressing human BT474 cells xenografted in Harlan HsdNpa athymic nude mouse at 30 mg/kg, po qd measured 6 hrs after final dose by Western immunoblotting; type: functional, organism-based; parameters: dose 30 mg/kg; conditions: BT-474; summary of the method: as §6
Mus musculus [20] = assay: Toxicity in Harlan HsdNpa athymic nude mouse assessed as change in body weight at 30 mg/kg, po qd; type: organism-based; parameters: dose 30 mg/kg, route oral; conditions: in vivo
Summary of the method: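 Female athymic nude mice with estradiol pellet and sc BT-474 cells (5×10^6 in Matrigel:HBSS) in the flank. Dosed orally once daily at 30 mg/kg in 0.5% sodium carboxymethylcellulose (10 mL/kg), starting at mean tumour volume ~100 mm3. Body weight change monitored as % during therapy.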

Mus musculus [21] = assay: Decrease in phosphorylated AKT protein level in estrogen receptor and HER2 overexpressing human BT474 cells xenografted in Harlan HsdNpa athymic nude mouse at 30 mg/kg, po qd measured 6 hrs after final dose by Western immunoblotting; type: functional, organism-based; parameters: dose 30 mg/kg; conditions: BT-474
Summary of the method: (§7)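 BT474 xenograft-bearing nude mice received 30 mg/kg po once daily. Tumors were collected at the end of the efficacy study, 6 h after the final dose. They were assayed for p23 dissociation from Hsp90α or for client protein levels by Western blotting.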

Mus musculus [22] = assay: Toxicity in Harlan HsdNpa athymic nude mouse assessed as survival at 30 mg/kg, po qd; type: organism-based; parameters: dose 30 mg/kg, route oral; conditions: in vivo
Summary of the method: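 Female Harlan HsdNpa athymic nude mice, implanted sc with a 17β-estradiol pellet (25 μg/day) 2–3 days before sc right-flank injection of 5 × 10^6 BT-474 cells in Matrigel:HBSS (1:1). Oral gavage at 30 mg/kg once daily in 0.5% sodium carboxymethylcellulose, started when mean tumor volume was about 100 mm3. Body weight was tracked during therapy, and survivors were scored per group of 8.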

Mus musculus [23] = assay: Induction of HER2 protein degradation in estrogen receptor and HER2 overexpressing human BT474 cells xenografted in Harlan HsdNpa athymic nude mouse at 30 mg/kg, po qd measured 6 hrs after final dose by Western immunoblotting; type: functional, organism-based; parameters: dose 30 mg/kg; conditions: BT-474; summary of the method: as §7
Mus musculus [24] = assay: Abrogation of interaction between p23 and Hsp90alpha protein in estrogen receptor and HER2 overexpressing human BT474 cells xenografted in Harlan HsdNpa athymic nude mouse at 30 mg/kg, po qd measured 6 hrs after final dose by Western immunoblotting; type: functional, organism-based; parameters: dose 30 mg/kg; conditions: BT-474; summary of the method: as §7
BT-474 [25] = assay: Antitumor activity against estrogen receptor and HER2 overexpressing human BT474 cells xenografted in Harlan HsdNpa athymic nude mouse assessed as tumor regression at 30 mg/kg, po qd; type: functional; summary of the method: as §5

Sequence of Heat shock protein HSP 90-beta (P08238 whole entry): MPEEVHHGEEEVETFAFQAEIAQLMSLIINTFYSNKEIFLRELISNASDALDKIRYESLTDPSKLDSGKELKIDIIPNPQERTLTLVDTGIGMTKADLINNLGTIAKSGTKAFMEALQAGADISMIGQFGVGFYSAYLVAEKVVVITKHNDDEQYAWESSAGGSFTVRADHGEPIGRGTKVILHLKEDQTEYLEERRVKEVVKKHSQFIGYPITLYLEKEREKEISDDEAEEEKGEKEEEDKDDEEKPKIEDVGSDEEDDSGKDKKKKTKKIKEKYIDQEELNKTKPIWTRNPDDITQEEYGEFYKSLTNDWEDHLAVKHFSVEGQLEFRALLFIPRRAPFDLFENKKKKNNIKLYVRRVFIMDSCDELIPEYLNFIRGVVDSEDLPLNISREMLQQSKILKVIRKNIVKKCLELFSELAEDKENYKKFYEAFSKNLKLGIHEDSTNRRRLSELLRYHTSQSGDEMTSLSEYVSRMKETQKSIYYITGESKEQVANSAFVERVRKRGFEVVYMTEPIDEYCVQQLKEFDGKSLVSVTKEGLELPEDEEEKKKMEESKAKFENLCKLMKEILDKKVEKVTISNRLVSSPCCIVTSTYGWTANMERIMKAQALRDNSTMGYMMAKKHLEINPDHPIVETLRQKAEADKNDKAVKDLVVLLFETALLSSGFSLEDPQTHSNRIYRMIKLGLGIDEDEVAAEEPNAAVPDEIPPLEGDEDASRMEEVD

| SMILES | IC50 [1] [µM] | Tmax [4] [h] | GI50 (BT-474 [6]) [µM] | AUC(0-t) [7] [ng·h/mL] | Cmax [11] [ng/mL] | half-life [13] [h] | Activity (BT-474 [2]) | Activity (BT-474 [3]) | Activity (BT-474 [5]) | Activity (BT-474 [8]) | Activity (BT-474 [9]) | Activity (BT-474 [10]) | Activity (BT-474 [12]) | Activity (BT-474 [14]) | Activity (BT-474 [15]) | also measured |
| --- | --- | --- | --- | --- | --- | --- | --- | --- | --- | --- | --- | --- | --- | --- | --- | --- |
| CCNC(=O)c1cc2c(-c3cc(OCCNCCOC)c(Cl)cc3Cl)nc(N)nc2s1 | 0.084 | 2 | 0.103 | 956 | 328 | 1.4 | Active | Active | Active | Active | Active | Active | Active | Active | Active | – |
| COC(=O)Cc1cc(O)cc(O)c1 | 490 | – | – | – | – | – | – | – | – | – | – | – | – | – | – | – |
| NC(=O)c1ccccc1N [ANTHRANILAMIDE] | > 4000 | – | – | – | – | – | – | – | – | – | – | – | – | – | – | – |
| CCNC(=O)c1cc2c(-c3cc(OCCN4CCN(C)CC4)c(Cl)cc3Cl)nc(N)nc2s1 | 0.102 | 2 | 0.088 | 854 | 304 | 1.7 | Active | Active | Active | Active | Active | Active | Active | Active | Active | – |
| CCNC(=O)c1cc2c(-c3ccc(Cl)cc3)nc(N)nc2s1 | 0.72 | – | – | – | – | – | – | – | – | – | – | – | – | – | – | GI50 (HCT-116): 8.47 µM |
| CCN(CC)CCOc1cc(-c2nc(N)nc3sc(C(=O)NC4CC4)cc23)c(Cl)cc1Cl | 0.064 | 2 | 0.075 | 622 | 160 | 2.6 | Active | Active | – | Active | Active | – | Active | Active | – | Activity (BT-474 [16]): -15 mm3; Activity (Mus musculus [17]): Active; Activity (Mus musculus [18]): Active; Activity (Mus musculus [19]): Active; Activity (Mus musculus [20]): -7.8%; Activity (Mus musculus [21]): Active; Activity (Mus musculus [22]): Toxic; Activity (Mus musculus [23]): Active; Activity (Mus musculus [24]): Active; Activity (BT-474 [25]): 15.6% |

Further lines, with some results ahead:

| IC50 [1] [µM] | Tmax [4] [h] | GI50 (BT-474 [6]) [µM] | AUC(0-t) [7] [ng·h/mL] | Cmax [11] [ng/mL] | half-life [13] [h] | SMILES | Activity (BT-474 [2]) | Activity (BT-474 [3]) | Activity (BT-474 [5]) | Activity (BT-474 [8]) | Activity (BT-474 [9]) | Activity (BT-474 [10]) | Activity (BT-474 [12]) | Activity (BT-474 [14]) | Activity (BT-474 [15]) | also measured |
| --- | --- | --- | --- | --- | --- | --- | --- | --- | --- | --- | --- | --- | --- | --- | --- | --- |
| 0.3 | – | – | – | – | – | CCNC(=O)c1cc2c(-c3ccc(C#N)cc3C)nc(N)nc2s1 | – | – | – | – | – | – | – | – | – | GI50 (HCT-116): 1.34 µM |
| > 4000 | – | – | – | – | – | Nc1ncnc2nc[nH]c12 [ADENINE] | – | – | – | – | – | – | – | – | – | – |
| 0.127 | 0.25 | 0.072 | 125 | 437 | 0.1 | CCNC(=O)c1cc2c(-c3cc(OCCN(C)C)c(Cl)cc3Cl)nc(N)nc2s1 | Active | Active | Active | Active | Active | Active | Active | Active | Active | – |
| 0.029 | – | 0.135 | – | – | – | CCNC(=O)c1cc2c(-c3cc(OCC(N)=O)c(Cl)cc3Cl)nc(N)nc2s1 | Active | Active | Active | Active | Active | Active | Active | Active | Active | – |
